Measured values pooled from the literature.
Each line is one published result; the experiments were not run side by side.
Read-out: cell growth or viability

CC(C)(C)c1cnc(CSc2cnc(NC(=O)C3CCN(C(=O)CCOCCCN4Cc5cc6c(cc5C4)C(=O)N(C4CCC(=O)NC4=O)C6=O)CC3)s2)o1 (stereo not drawn) gave an IC50 of 16.9 nM (TC-71; MTT; 72 h).
With Cc1cc2c(C(N)=O)nccc2n1-c1nc2c(c(NCc3ccccc3)n1)CCCN2 the IC50 was 4900 nM (RPMI-8226; ATP luminescence; 72 h).
For CC(C)(C)NS(=O)(=O)c1cccc(C(=O)N2CC3(CCC4(CC4)CC3)c3cc(NS(C)(=O)=O)ccc32)c1, the IC50 was 11 nM (OVCAR-3; 7 days).
COc1cccc2c1C(=O)c1c(O)c3c(c(O)c1C2=O)C[C@@](O)(C(=O)CO)C[C@@H]3O[C@H]1C[C@H](N)[C@H](O)[C@H](C)O1 has an IC50 of 36100 nM (ACHN; MTT; 24 h).
With Cc1cc2c(C(=O)O)cccc2n1-c1nc2c(c(NCc3ccccc3)n1)CCCN2 the IC50 was 800 nM (RPMI-8226; ATP luminescence; 72 h).
The IC50 of CC(C)(C)c1cnc(CSc2cnc(NC(=O)C3CCN(CC(=O)NCCOCCOCCOCCNc4cccc5c4C(=O)N(C4CCC(=O)NC4=O)C5=O)CC3)s2)o1 (stereo not drawn) is reported as 21.6 nM (TC-71; MTT; 72 h).
O=C(O)c1ccc(NCc2ccccc2)cc1 has an IC50 of > 100000 nM (NCI-H69; resazurin; 72 h).
For Cc1cc2c(C(N)=O)cccc2n1-c1nc2c(c(NCc3ccccc3)n1)CCCN2, the IC50 was 900 nM (RPMI-8226; ATP luminescence; 72 h).
CC(C)(C)c1cnc(CSc2cnc(NC(=O)C3CCN(C(=O)CCCCCN4Cc5cc6c(cc5C4)C(=O)N(C4CCC(=O)NC4=O)C6=O)CC3)s2)o1 (stereo not drawn) gave an IC50 of 4.71 nM (TC-71; MTT; 72 h).
Cc1cc2c(C(N)=O)cncc2n1-c1nc2c(c(NCc3ccccc3)n1)CCCN2 gave an IC50 of 2900 nM (RPMI-8226; ATP luminescence; 72 h).
With CN1C(=O)CCC(N2C(=O)c3cc4c(cc3C2=O)CN(CCCCCCCC(=O)N2CCC(C(=O)Nc3ncc(SCc5ncc(C(C)(C)C)o5)s3)CC2)C4)C1=O (stereo not drawn) the IC50 was > 1000 nM (TC-71; MTT; 72 h).
O=C(O)c1ccc(NCc2cccc(O)c2)cc1 gave an IC50 of > 100000 nM (NCI-H69; resazurin; 72 h).
Cc1cc2c(C(N)=O)cccc2n1-c1nc2c(c(NCc3cccnc3)n1)CCCN2 gave an IC50 of 2000 nM (RPMI-8226; ATP luminescence; 72 h).
CSc1ccc(CNc2ccc(C(=O)O)cc2)cc1 has an IC50 of > 100000 nM (NCI-H69; resazurin; 72 h).
For COc1ccc2c(c1)OC1=C(C(=O)CC(C)(C)C1)C2c1c(C(=O)O)[nH]c2ccccc12 (stereo not drawn), the IC50 was 24.5 µg/mL (3T3-L1; MTT; 72 h).
COc1ccc(CNc2ccc(C(=O)O)cc2)cc1 gave an IC50 of > 100000 nM (NCI-H69; resazurin; 72 h).
For CC(C)(C)c1cnc(CSc2cnc(NC(=O)C3CCNCC3)s2)o1, the IC50 was 48.9 nM (TC-71; MTT; 72 h).
The IC50 of O=C(O)c1ccc(NCc2ccc(Cl)cc2)cc1 is reported as > 100000 nM (NCI-H69; resazurin; 72 h).
CC(C)(C)c1cnc(CSc2cnc(NC(=O)C3CCN(C(=O)CCCCN4Cc5cc6c(cc5C4)C(=O)N(C4CCC(=O)NC4=O)C6=O)CC3)s2)o1 (stereo not drawn) gave an IC50 of 13 nM (TC-71; MTT; 72 h).
The IC50 of COc1ccc(CNc2ccc(C(=O)O)cc2)cc1OC is reported as > 100000 nM (NCI-H69; resazurin; 72 h).
Cc1cc2c(C(N)=O)cccc2n1-c1nc2c(c(NCc3cccc(O)c3)n1)CCCN2 has an IC50 of 300 nM (RPMI-8226; ATP luminescence; 72 h).
